What was measured:
Assay type in all cases: functional, cell-based
Settings in all cases: hek293
[1] = molecular target: Melanocyte-stimulating hormone receptor (Mus musculus, UniProt Q01727); test: Agonist activity at mouse MC1 receptor expressed in HEK293 cells after 6 hrs by cAMP-based beta-galactosidase reporter gene assay
How it was run: (§1)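 HEK-293 cells stably expressing the mouse receptor, kept in DMEM with 10% fetal calf serum, transfected with CRE/β-galactosidase reporter. Efficacy is relative to NDP-MSH on the same plate. EC50 is the mean of duplicate wells from three or more independent experiments, fitted by nonlinear least squares.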

Melanocortin receptor 4 = Melanocortin receptor 4 (Mus musculus, UniProt P56450); test: Agonist activity at mouse MC4 receptor expressed in HEK293 cells after 6 hrs by cAMP-based beta-galactosidase reporter gene assay; how it was run: as §1
Melanocortin receptor 4, sequence (P56450 whole entry): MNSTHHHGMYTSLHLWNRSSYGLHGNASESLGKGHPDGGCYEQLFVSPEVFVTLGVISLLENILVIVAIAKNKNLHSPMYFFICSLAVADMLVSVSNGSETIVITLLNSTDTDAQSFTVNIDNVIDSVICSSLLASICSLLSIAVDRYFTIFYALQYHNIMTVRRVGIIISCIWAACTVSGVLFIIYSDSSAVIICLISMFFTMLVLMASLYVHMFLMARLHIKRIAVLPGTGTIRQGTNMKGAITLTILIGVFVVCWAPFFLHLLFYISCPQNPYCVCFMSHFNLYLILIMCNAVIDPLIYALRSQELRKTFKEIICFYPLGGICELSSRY

Melanocortin receptor 5 = Melanocortin receptor 5 (Mus musculus, UniProt P41149); test: Agonist activity at mouse MC5 receptor expressed in HEK293 cells after 6 hrs by cAMP-based beta-galactosidase reporter gene assay; how it was run: as §1
Melanocortin receptor 5, sequence (P41149 whole entry): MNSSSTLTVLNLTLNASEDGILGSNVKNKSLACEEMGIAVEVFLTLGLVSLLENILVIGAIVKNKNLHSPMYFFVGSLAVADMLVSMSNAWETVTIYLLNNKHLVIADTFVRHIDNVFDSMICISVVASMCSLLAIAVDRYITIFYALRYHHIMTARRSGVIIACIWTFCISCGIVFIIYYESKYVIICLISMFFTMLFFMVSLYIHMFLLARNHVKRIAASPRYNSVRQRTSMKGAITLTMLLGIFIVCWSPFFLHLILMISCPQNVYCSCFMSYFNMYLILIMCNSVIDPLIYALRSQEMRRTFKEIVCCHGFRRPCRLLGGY

Melanocyte-stimulating hormone receptor, sequence (Q01727 whole entry): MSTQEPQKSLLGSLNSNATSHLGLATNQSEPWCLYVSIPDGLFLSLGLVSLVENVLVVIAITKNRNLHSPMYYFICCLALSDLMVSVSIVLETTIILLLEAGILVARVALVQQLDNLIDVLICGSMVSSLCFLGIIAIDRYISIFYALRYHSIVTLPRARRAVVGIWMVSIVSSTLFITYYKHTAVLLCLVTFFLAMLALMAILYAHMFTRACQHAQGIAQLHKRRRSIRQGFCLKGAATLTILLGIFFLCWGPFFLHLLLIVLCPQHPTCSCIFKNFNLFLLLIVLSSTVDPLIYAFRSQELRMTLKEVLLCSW

Row | EC50 [1] [nM] | EC50 (Melanocortin receptor 4) [nM] | EC50 (Melanocortin receptor 5) [nM] | SMILES
1 | 7.4 | 130 | 205 | C[C@@H]1NC(=O)[C@H](CC(N)=O)NC(=O)[C@H](Cc2c[nH]c3ccccc23)N2C[C@H](CCCNC(=N)N)NC(=O)[C@H](CSCC2=O)NC(=O)[C@@H](Cc2cccc3ccccc23)NC(=O)[C@H](Cc2c[nH]cn2)NC(=O)[C@@H](NC(=O)[C@@H](N)Cc2ccc(O)cc2)CSSC[C@@H](C(=O)N[C@@H](Cc2ccc(O)cc2)C(N)=O)NC(=O)[C@H](Cc2ccccc2)NC1=O
2 | 80 | 210 | 125 | C[C@@H]1NC(=O)[C@H](CC(N)=O)NC(=O)[C@H](C)N2C[C@H](CCCNC(=N)N)NC(=O)[C@H](CSCC2=O)NC(=O)[C@@H](Cc2ccccc2)NC(=O)[C@H](Cc2c[nH]cn2)NC(=O)[C@@H](NC(=O)[C@@H](N)Cc2ccc(O)cc2)CSSC[C@@H](C(=O)N[C@@H](Cc2ccc(O)cc2)C(N)=O)NC(=O)[C@H](Cc2ccccc2)NC1=O
3 | 20 | 980 | 830 | C[C@@H]1NC(=O)[C@H](CC(N)=O)NC(=O)[C@H](Cc2ccc(-c3ccccc3)cc2)N2C[C@H](CCCNC(=N)N)NC(=O)[C@H](CSCC2=O)NC(=O)[C@@H](Cc2ccccc2)NC(=O)[C@H](Cc2c[nH]cn2)NC(=O)[C@@H](NC(=O)[C@@H](N)Cc2ccc(O)cc2)CSSC[C@@H](C(=O)N[C@@H](Cc2ccc(O)cc2)C(N)=O)NC(=O)[C@H](Cc2ccccc2)NC1=O
4 | 5000 | 5400 | 1100 | C[C@@H]1NC(=O)[C@H](CC(N)=O)NC(=O)[C@H](Cc2c[nH]c3ccccc23)N2C[C@H](CCCNC(=N)N)NC(=O)[C@H](CSCC2=O)NC(=O)[C@@H]2CCCN2C(=O)[C@H](Cc2c[nH]cn2)NC(=O)[C@@H](NC(=O)[C@@H](N)Cc2ccc(O)cc2)CSSC[C@@H](C(=O)N[C@@H](Cc2ccc(O)cc2)C(N)=O)NC(=O)[C@H](Cc2ccccc2)NC1=O
5 | 14 | 50 | 29 | C[C@@H]1NC(=O)[C@H](CC(N)=O)NC(=O)[C@@H](Cc2ccc3ccccc3c2)N2C[C@H](CCCNC(=N)N)NC(=O)[C@H](CSCC2=O)NC(=O)[C@@H](Cc2ccccc2)NC(=O)[C@H](Cc2c[nH]cn2)NC(=O)[C@@H](NC(=O)[C@@H](N)Cc2ccc(O)cc2)CSSC[C@@H](C(=O)N[C@@H](Cc2ccc(O)cc2)C(N)=O)NC(=O)[C@H](Cc2ccccc2)NC1=O
6 | 1.1 | 760 | 87 | C[C@@H]1NC(=O)[C@H](CC(N)=O)NC(=O)[C@H](Cc2c[nH]c3ccccc23)N2C[C@H](CCCNC(=N)N)NC(=O)[C@H](CSCC2=O)NC(=O)[C@@H](Cc2ccc(-c3ccccc3)cc2)NC(=O)[C@H](Cc2c[nH]cn2)NC(=O)[C@@H](NC(=O)[C@@H](N)Cc2ccc(O)cc2)CSSC[C@@H](C(=O)N[C@@H](Cc2ccc(O)cc2)C(N)=O)NC(=O)[C@H](Cc2ccccc2)NC1=O
7 | 6.2 | 220 | 52 | C[C@@H]1NC(=O)[C@H](CC(N)=O)NC(=O)[C@H](Cc2ccc3ccccc3c2)N2C[C@H](CCCNC(=N)N)NC(=O)[C@H](CSCC2=O)NC(=O)[C@@H](Cc2ccccc2)NC(=O)[C@H](Cc2c[nH]cn2)NC(=O)[C@@H](NC(=O)[C@@H](N)Cc2ccc(O)cc2)CSSC[C@@H](C(=O)N[C@@H](Cc2ccc(O)cc2)C(N)=O)NC(=O)[C@H](Cc2ccccc2)NC1=O
8 | 32 | 240 | 270 | C[C@@H]1NC(=O)[C@H](CC(N)=O)NC(=O)[C@H](Cc2c[nH]c3ccccc23)N2C[C@H](CCCNC(=N)N)NC(=O)[C@H](CSCC2=O)NC(=O)[C@@H](Cc2ccccc2)NC(=O)[C@@H]2CCCN2C(=O)[C@@H](NC(=O)[C@@H](N)Cc2ccc(O)cc2)CSSC[C@@H](C(=O)N[C@@H](Cc2ccc(O)cc2)C(N)=O)NC(=O)[C@H](Cc2ccccc2)NC1=O
9 | 30 | 420 | 460 | C[C@@H]1NC(=O)[C@H](CC(N)=O)NC(=O)[C@H](Cc2c[nH]c3ccccc23)N2C[C@H](CCCCN)NC(=O)[C@H](CSCC2=O)NC(=O)[C@@H](Cc2ccccc2)NC(=O)[C@H](Cc2c[nH]cn2)NC(=O)[C@@H](NC(=O)[C@@H](N)Cc2ccc(O)cc2)CSSC[C@@H](C(=O)N[C@@H](Cc2ccc(O)cc2)C(N)=O)NC(=O)[C@H](Cc2ccccc2)NC1=O
10 | 2.4 | 190 | 46 | C[C@@H]1NC(=O)[C@H](CC(N)=O)NC(=O)[C@H](Cc2c[nH]c3ccccc23)N2C[C@H](CCCN=C(N)N)NC(=O)[C@H](CSCC2=O)NC(=O)[C@@H](Cc2ccccc2)NC(=O)[C@H](Cc2cnc[nH]2)NC(=O)[C@@H](NC(=O)[C@@H](N)Cc2ccc(O)cc2)CSSC[C@@H](C(=O)N[C@@H](Cc2ccc(O)cc2)C(N)=O)NC(=O)[C@H](Cc2ccccc2)NC1=O
11 | 19 | 1300 | 850 | C[C@@H]1NC(=O)[C@H](CC(N)=O)NC(=O)[C@H](Cc2c[nH]c3ccccc23)N2C[C@H](C)NC(=O)[C@H](CSCC2=O)NC(=O)[C@@H](Cc2ccccc2)NC(=O)[C@H](Cc2c[nH]cn2)NC(=O)[C@@H](NC(=O)[C@@H](N)Cc2ccc(O)cc2)CSSC[C@@H](C(=O)N[C@@H](Cc2ccc(O)cc2)C(N)=O)NC(=O)[C@H](Cc2ccccc2)NC1=O
12 | 1.94 | 290 | 415 | C[C@@H]1NC(=O)[C@H](CC(N)=O)NC(=O)[C@H](Cc2c[nH]c3ccccc23)N2C[C@H](CCCNC(=N)N)NC(=O)[C@H](CSCC2=O)NC(=O)[C@@H](Cc2ccccc2)NC(=O)[C@H](Cc2ccccc2)NC(=O)[C@@H](NC(=O)[C@@H](N)Cc2ccc(O)cc2)CSSC[C@@H](C(=O)N[C@@H](Cc2ccc(O)cc2)C(N)=O)NC(=O)[C@H](Cc2ccccc2)NC1=O
13 | 15 | 965 | 350 | C[C@@H]1NC(=O)[C@H](CC(N)=O)NC(=O)[C@H](Cc2c[nH]c3ccccc23)N2C[C@H](CCCCNC(=N)N)NC(=O)[C@H](CSCC2=O)NC(=O)[C@@H](Cc2ccccc2)NC(=O)[C@H](Cc2c[nH]cn2)NC(=O)[C@@H](NC(=O)[C@@H](N)Cc2ccc(O)cc2)CSSC[C@@H](C(=O)N[C@@H](Cc2ccc(O)cc2)C(N)=O)NC(=O)[C@H](Cc2ccccc2)NC1=O
14 | 0.5 | 20 | 9.8 | C[C@@H]1NC(=O)[C@H](CC(N)=O)NC(=O)[C@H](Cc2c[nH]c3ccccc23)N2C[C@H](CCCNC(=N)N)NC(=O)[C@H](CSCC2=O)NC(=O)[C@@H](Cc2ccc(I)cc2)NC(=O)[C@H](Cc2c[nH]cn2)NC(=O)[C@@H](NC(=O)[C@@H](N)Cc2ccc(O)cc2)CSSC[C@@H](C(=O)N[C@@H](Cc2ccc(O)cc2)C(N)=O)NC(=O)[C@H](Cc2ccccc2)NC1=O
15 | 8.7 | 190 | 46 | C[C@@H]1NC(=O)[C@H](CC(N)=O)NC(=O)[C@H](Cc2c[nH]c3ccccc23)N2C[C@H](CCCNC(=N)N)NC(=O)[C@H](CSCC2=O)NC(=O)[C@@H](Cc2ccc3ccccc3c2)NC(=O)[C@H](Cc2c[nH]cn2)NC(=O)[C@@H](NC(=O)[C@@H](N)Cc2ccc(O)cc2)CSSC[C@@H](C(=O)N[C@@H](Cc2ccc(O)cc2)C(N)=O)NC(=O)[C@H](Cc2ccccc2)NC1=O
16 | 52 | 705 | 690 | C[C@@H]1NC(=O)[C@@H](NC(=O)[C@@H](N)Cc2ccc(O)cc2)CSSC[C@@H](C(=O)N[C@@H](Cc2ccc(O)cc2)C(N)=O)NC(=O)[C@H](Cc2ccccc2)NC(=O)[C@H](C)NC(=O)[C@H](CC(N)=O)NC(=O)[C@H](Cc2c[nH]c3ccccc23)N2C[C@H](CCCNC(=N)N)NC(=O)[C@H](CSCC2=O)NC(=O)[C@@H](Cc2ccccc2)NC1=O

From ChEMBL document CHEMBL2321783, “Structure-activity relationships of peptides incorporating a bioactive reverse-turn heterocycle at the melanocortin receptors: identification of a 5800-fold mouse melanocortin-3 receptor (mMC3R) selective antagonist/partial agonist versus the mouse melanocortin-4 receptor (mMC4R)” (J Med Chem, 2013)
